Compound activity: PubChem BioAssay, several laboratories
FXIIa inh: human FXIIa protease inhibitors, primary screen, biochemical, 1536-well; inhibition, % at 5 µM; AID 800, 2007; purified FXIIa, Boc-QGR-AMC fluorogenic substrate, 2 h; hit rate 0.3% among 220,000; Coagulation factor XII (Homo sapiens), P00748; in the data active = inhibition above about 40%;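 note: 0% = enzyme with no compound and 100% = blank without enzyme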
thrombin 1536: human alpha-thrombin inhibitors, primary screen, counter-screen for coagulation protease inhibitor project, biochemical, 1536-well, fluorogenic AMC substrate; Prothrombin (Homo sapiens), P00734; Boc-VPR-AMC fluorogenic substrate cleavage; inhibition, % at 5 µM; hit rate 0.26% among 220,000; AID 1046, 2008;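 active = inhibition at or above 40%; inactive = inhibition below 40%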;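 note: 0% = enzyme with no compound and 100% = wells without enzyme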
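System – human alpha-thrombin protein · Reagent – Boc-VPR-AMC substrate, 15 µM final · Compound – 5 µM single dose in 0.2% DMSO · Schedule – reaction at room temperature · Technique – AMC fluorescence at 355 nm excitation and 460 nm emission · Read-out basis – % inhibition relative to enzyme controls and enzyme-free blanks · Control set – no-compound enzyme wells and no-enzyme blanks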
FXIa inh: human FXIa protease inhibitors, primary screen, biochemical, 1536-well; purified FXIa, Boc-Glu-Ala-Arg-AMC fluorogenic substrate; inhibition, % at 5 µM; hit rate 0.14% among 220,000; AID 798, 2007;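 active = inhibition of at least 40%; inactive = inhibition below 40%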;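 note: fluorescence of freed AMC excited at 355 nm; 0% = enzyme without compound and 100% = no enzyme blank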
Target sequence (P03951 19-387 limits assumed): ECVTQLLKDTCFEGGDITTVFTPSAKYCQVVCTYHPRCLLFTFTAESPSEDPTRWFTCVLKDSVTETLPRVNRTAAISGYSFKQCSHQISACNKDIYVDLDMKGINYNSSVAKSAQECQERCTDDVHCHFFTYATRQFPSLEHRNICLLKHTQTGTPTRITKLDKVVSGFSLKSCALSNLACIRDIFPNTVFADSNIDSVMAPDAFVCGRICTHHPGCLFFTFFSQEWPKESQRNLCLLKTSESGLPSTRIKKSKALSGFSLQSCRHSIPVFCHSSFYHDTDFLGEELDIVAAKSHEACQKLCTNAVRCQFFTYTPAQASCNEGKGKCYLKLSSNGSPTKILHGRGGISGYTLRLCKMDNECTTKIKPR
Target sequence (P03951 388-625 limits assumed): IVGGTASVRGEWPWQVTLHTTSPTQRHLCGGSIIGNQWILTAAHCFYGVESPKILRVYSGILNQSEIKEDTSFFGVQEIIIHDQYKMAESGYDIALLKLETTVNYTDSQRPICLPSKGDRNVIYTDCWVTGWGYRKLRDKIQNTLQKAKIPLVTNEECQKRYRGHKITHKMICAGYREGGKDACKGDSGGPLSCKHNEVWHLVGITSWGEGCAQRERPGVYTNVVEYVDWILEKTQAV
Calb biofilm kill: clotrimazole potentiators killing C. albicans biofilm, primary screen, 4-compound mixtures. C. albicans biofilm persisters + clotrimazole, fluorescence viability; primary screen in compound mixtures of four per well. inhibition, % at 7.6 µM. hit rate 0.02% among 120,000. AID 1242, 2008;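 active = inhibition above 30.3% in the primary screen of four-compound pools, then above 30% when the compound was retested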;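 note: compounds exposed to preformed 24 h biofilms for 48 h; 0% = untreated biofilm control and 100% = clotrimazole plus chlorhexidine kill blank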
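Test system: C. albicans biofilms. Buffer or medium: RPMI/MOPS medium, pH 7.0. Timing: 48 h compound exposure at 37 °C. Technique: Alamar Blue fluorescence. Evaluation: percent inhibition of biofilm viability.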
Furin inh: human furin inhibitors, primary screen, biochemical, fluorescence intensity. inhibition, % at 20 µM or 30 µM. P09958. hit rate 0.061% among 220,000. purified furin, fluorogenic substrate cleavage; in the data active = inhibition above about 25%
KLK5 inh: human KLK5 protease inhibitors, primary screen, biochemical, 1536-well | Kallikrein-5 (Homo sapiens), Q9Y337 | recombinant hK5, fluorogenic AMC substrate cleavage | hit rate 0.59% among 210,000 | inhibition, % at 5 µM;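 active = inhibition of 40% or more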;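 note: 0% = enzyme controls without compound and 100% = no-enzyme blanks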
Starred values were filed as active, the others as inactive; x = no result given. Most compounds without a hit are left out; they make up all but 1.1% or so of the library.

SMILES | FXIIa inh | thrombin 1536 | FXIa inh | Calb biofilm kill | Furin inh | KLK5 inh
C=CCn1c(C)nnc1SCC(=O)c1[nH]c(C)c(C(C)=O)c1C | -1 | -7 | -4 | 6 | -11 | -2
COc1ccc(N2C(N)=C(C#N)C(c3cccnc3)C3=C2CC(C)(C)CC3=O)cc1 (centres undefined) | 23 | 20 | 10 | x | -12 | 51*
COc1ccc(-c2cc(C(=O)c3c(N)n(C)c(=O)n(C)c3=O)c3ccccc3n2)cc1OC | 42* | 10 | 39 | 11 | -3 | 20
Cc1cc(SCC(=O)NN)c2cc(Br)ccc2n1 | 7 | -1 | 3 | 7 | 3 | 2
Cc1ccc(N(C(=O)c2ccco2)C2C=CS(=O)(=O)C2)cc1 (centres undefined) | 14 | x | 4 | 0 | -15 | 3
CCCc1nnc(SCC(=O)N2CCCCC2)n1CC1CCCO1 (centres undefined) | 21 | 17 | 0 | x | -7 | 57*
COc1ccc(C2=[N+](C)CCn3cccc32)c(OC)c1 | 69* | 25 | 5 | 12 | 0 | 35
CCOc1ccc2nc(CN3CCN(Cc4ccsc4)C(CCO)C3)ccc2c1 (centres undefined) | 7 | -3 | 13 | 9 | -12 | -2
COCCCN1CN(S(=O)(=O)c2cccs2)c2nc3ccccc3nc21 | 9 | 1 | -3 | 11 | -6 | 2
O=C(Nc1cc(=O)[nH]c2ncnn12)c1ccccc1F | 0 | -6 | 0 | 3 | -5 | -2
COc1ccc(S(=O)(=O)NC(C)C(=O)Nc2cccc(C(C)=O)c2)cc1 (centres undefined) | 4 | 47* | -14 | x | -4 | -10
COc1cccc(N2CCN(C3CC(=O)N(c4ccc(F)c(Cl)c4)C3=O)CC2)c1 (centres undefined) | -3 | 0 | -4 | x | -24 | 44*
CC1(C(=O)NCc2ccc(Cl)c(Cl)c2)Oc2cccnc2NC1=O (centres undefined) | 9 | 1 | -9 | 0 | -27 | 4
COC(=O)CSc1nnc(-c2ccccc2OC)n1-c1ccc(C)cc1 | 30 | 46* | 7 | x | 4 | 43*
COc1ccc(/C=C/C(=O)Nc2ccccc2C)cc1S(=O)(=O)N1CCOCC1 | 22 | 8 | 8 | 9 | 0 | 18
Cc1noc(C)c1COc1ccc(C(=O)OCC(=O)NC2CCCCC2C)cc1 (centres undefined) | 10 | 20 | 6 | x | -8 | 43*
CC1CCCN(C(=O)C2CCCN(S(=O)(=O)c3cccc4nsnc34)C2)C1 (centres undefined) | 44* | -10 | -1 | x | -16 | -14
O=C(Oc1ccc2c(=O)c(Oc3ccc4ccccc4c3)coc2c1)c1cncc(Br)c1 | 1 | -9 | -2 | x | -25 | -22
Cn1c2c(c(=O)n(C)c1=O)NC1(N2)C(=O)Nc2ccccc21 (centres undefined) | 10 | 3 | -5 | 24 | -15 | -2
Nc1sc2c(c1C(=O)NC1CCS(=O)(=O)C1)CCC2 (centres undefined) | 20 | 19 | 7 | x | -2 | 45*
CC12CN3CC(C)(CN(C1)C3c1ccc(Br)cc1)C2=O (centres undefined) | 11 | 7 | -3 | x | -18 | 68*
Cc1ccc(C(=O)OCC(=O)NC(=O)c2cccn2C)cc1 | 18 | 6 | 2 | x | -17 | -3
Cc1cc(C)n2nc(SCC(=O)Nc3ccc(F)cc3)nc2n1 | 41* | -4 | 17 | x | -30 | -17
C=C1N(c2cccc(Cl)c2)C(=O)OC1(C)C | 10 | -5 | 0 | 37 | -13 | 7
Cc1nn2c(NCCCN(C)C)c3c(nc2c1-c1ccccc1)CCCC3 | 0 | -5 | -10 | 22 | 7 | -14
SMILES | FXIIa inh | thrombin 1536 | FXIa inh | Calb biofilm kill | Furin inh | KLK5 inh
CN(C)c1nnnn1-c1ccc(Oc2ncc(C(F)(F)F)cc2Cl)cc1 | 2 | -16 | -8 | 15 | -6 | -5
O=C1CC(c2ccccc2Cl)=NN(c2ncnc3ccccc23)C1=O | 10 | 0 | -1 | 9 | -26 | 1
COc1ccccc1NC(=S)N(CCCN(C)C)Cc1cc2cc3c(cc2[nH]c1=O)OCO3 | 5 | -6 | -3 | 12 | -18 | -1
CCOc1ccc(NC(=O)CN2C(=O)/C(=C3\SC(=S)N(C4CCS(=O)(=O)C4)C3=O)c3ccccc32)cc1 (centres undefined) | 22 | 3 | 53* | 18 | -2 | 36
COc1c(C)cc(C(=O)C2CCCN(C(=O)c3ccc4cc[nH]c4c3)C2)cc1C (centres undefined) | 5 | 2 | -3 | 14 | -22 | x
COc1cc(OC)cc(-c2nc3ccccc3c(=O)o2)c1 | 22 | 1 | -1 | 5 | -18 | -4
O=[N+]([O-])c1ccc(OCCO)c(P(=O)(c2ccccc2)c2ccccc2)c1 | 24 | 7 | 70* | 7 | 2 | 33
C/C(=N\Nc1ccc(F)cc1F)c1ccc(Br)s1 | 0 | -2 | -4 | 8 | -20 | -5
Cc1ccc(-n2nc(C)c(=O)c(-c3ccccc3)c2NC(=O)C(C)C)cc1 | 17 | 4 | 3 | 18 | -25 | 7
COc1ccc(CCCc2n[nH]c(=S)n2C)cc1C | 30 | 9 | 30 | 22 | -3 | 43*
CCCc1nc(NC(C)=O)c(C#N)c(-c2ccco2)c1CC | 23 | 40* | 18 | x | -24 | 20
O=C(Nc1cc(=O)[nH]c2ncnn12)c1ccco1 | 42* | 23 | 23 | 25 | 1 | 57*
CCOC(=O)CSc1nnc(-c2ccccc2)o1 | 30 | 0 | 44* | 12 | -21 | -6
O=C1NC(NS(=O)(=O)c2ccc(Cl)cc2)(C(F)(F)F)C(=O)N1CCc1ccccc1 (centres undefined) | 3 | -5 | 3 | 3 | -7 | -1
Cn1nccc1-c1cc(Cl)cc(Cl)c1O | 0 | 73* | -8 | 25 | -2 | -7
CCCCNC(=S)NC(C)(C)CO | 8 | -4 | 0 | 25 | -26 | 4
CC(C)C(=O)NC(=S)Nc1ccc(S(=O)(=O)Nc2ccccc2)cc1 | -1 | 23 | 3 | 12 | -18 | 43*
CCOC(=O)CCCNC(=O)CCNC(=O)c1ccc(OC(C)C)cc1 | 16 | 22 | 13 | x | -9 | 40*
CC(C1CC1)N(Cc1ccccc1)C(=S)Nc1ccccc1Cl (centres undefined) | 8 | 0 | 10 | 5 | -15 | 8
O=C(COC(=O)c1ccc[nH]c1=O)NCC1CCCO1 (centres undefined) | 16 | 2 | 3 | x | 30* | -22
CN1CCN(S(=O)(=O)Cc2ccc(Cl)cc2)CC1 | 35 | 30 | 41* | 16 | -7 | 70*
CCOc1ccc(NC(=O)CSc2nc3ccccc3c(=O)n2CCCC(=O)NCCCN2CCCC2=O)cc1 | 2 | -5 | 0 | 18 | -19 | -2
